Laboratory results: ChEMBL document CHEMBL2331352, “Syntheses and anti-allergic activity of 2-((bis(trimethylsilyl)methylthio/methylsulfonyl)methyl)-5-aryl-1,3,4-oxadiazoles” (Eur J Med Chem, 2013)
Activity calls are given as the source filed them. No cut-off for these calls is given here.

Legend:
RBL-2H3 [1] = experiment: Antiallergic activity in rat RBL2H3 cells assessed as inhibition of IgE/Ag-induced beta-hexosaminidase activity at 100 uM incubated for 30 mins by spectrophotometric analysis; type: functional, cell-based
Method in brief: (§1)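 RBL-2H3 cells (2 × 10⁵/well) were sensitized overnight with anti-DNP IgE at 200 ng/mL and washed twice in PIPES buffer (25 mM PIPES, pH 7.2, 0.1% BSA, 1 mM CaCl₂, 5.6 mM glucose). They were pretreated 30 min at 37 °C with compound, then challenged with DNP-HSA 25 ng/mL for 15 min at 37 °C and chilled on ice. Supernatant was mixed with p-nitrophenyl-N-acetyl-glucosaminide in 0.1 M citrate pH 4.5 for 1 h at 37 °C. Reaction was stopped with 0.1 M carbonate pH 10.5 and read at 405 nm. Mean ± S.D. of three independent experiments, each in triplicate.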

RBL-2H3 [2] = experiment: Antiallergic activity in rat RBL2H3 cells assessed as inhibition of IgE/Ag-induced beta-hexosaminidase activity incubated for 30 mins by spectrophotometric analysis; type: functional, cell-based; details: for IC50: RBL-2H3, 0.5 h; method in brief: as §1
RBL-2H3 [3] = experiment: Cytotoxicity against rat RBL2H3 cells at 50 to 100 uM after 24 hrs by Ez-cytox assay; type: cell-based; details: rbl-2h3, 24 h
Method in brief: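 IgE-sensitized RBL-2H3 cells (overnight, 200 ng/mL DNP-specific IgE) were exposed to compound at 0, 50 or 100 concentrations at 37 °C for 23–24 h. EZ-Cytox reagent was added at 10% of volume for 1 h at 37 °C and absorbance read at 450 nm. Viability is given as % of untreated control; mean ± S.D. of three independent experiments, each in triplicate.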

RBL-2H3 [4] = experiment: Antiallergic activity in rat RBL2H3 cells assessed as inhibition of IgE/Ag-induced beta-hexosaminidase activity at 50 uM incubated for 30 mins by spectrophotometric analysis; type: functional, cell-based; method in brief: as §1

For `C[Si](C)(C)C(SCc1nnc(-c2ccc(Cl)cc2)o1)[Si](C)(C)C`, the inhibition (RBL-2H3 [1]) was “Active” and the inhibition (RBL-2H3 [2]) was “Dose-dependent effect”.
`C[Si](C)(C)C([Si](C)(C)C)S(=O)(=O)Cc1nnc(-c2ccc(Cl)cc2)o1` was tested, and the Activity (RBL-2H3 [3]) was “Non-toxic”, the inhibition (RBL-2H3 [1]) was “Active” and the inhibition (RBL-2H3 [2]) was “Dose-dependent effect”. It also gave an IC50 (RBL-2H3 [2]) of 75.5 µM.
For `Cc1ccc(-c2nnc(CSC([Si](C)(C)C)[Si](C)(C)C)o2)cc1`, the inhibition (RBL-2H3 [1]) was “Active” and the inhibition (RBL-2H3 [2]) was “Dose-dependent effect”.
With `C[Si](C)(C)C([Si](C)(C)C)S(=O)(=O)Cc1nnc(-c2ccccc2)o1` the Activity (RBL-2H3 [3]) was “Non-toxic”, the inhibition (RBL-2H3 [1]) was “Active” and the inhibition (RBL-2H3 [2]) was “Dose-dependent effect”. For the same compound, the IC50 (RBL-2H3 [2]) was 37.2 µM.
For `C[Si](C)(C)C(SCc1nnc(-c2ccccc2)o1)[Si](C)(C)C`, the inhibition (RBL-2H3 [1]) was “Active”, the inhibition (RBL-2H3 [2]) was “Dose-dependent effect” and the IC50 (RBL-2H3 [2]) was 98.8 µM. For the same compound, the inhibition (RBL-2H3 [4]) was “Active”.
`Cc1ccc(-c2nnc(CS(=O)(=O)C([Si](C)(C)C)[Si](C)(C)C)o2)cc1` was tested, and the Activity (RBL-2H3 [3]) was “Non-toxic”, the inhibition (RBL-2H3 [1]) was “Active” and the inhibition (RBL-2H3 [2]) was “Dose-dependent effect”. It also gave an IC50 (RBL-2H3 [2]) of 62.3 µM.
